Assay results as given in ChEMBL document CHEMBL4028913, “Discovery of Novel Potent VEGFR-2 Inhibitors Exerting Significant Antiproliferative Activity against Cancer Cell Lines” (J Med Chem, 2018).
Activity calls are given as the source filed them. The calls are words filed in the database; no cut-off is given here.

Experiments:
[1] = Potency index, ratio of sorafenib GI50 to test compound GI50 for human renal cancer cells; type: functional, Renal cancer cell
Procedure, shortened: (§1)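 GI50 is the concentration giving 50% reduction in net protein increase relative to control. Potency index is the reference-drug GI50 divided by the test-compound GI50.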

[2] = molecular target: Vascular endothelial growth factor receptor 2 (Homo sapiens, UniProt P35968)
[3] = tested on: EKVX; assay: Cytotoxicity against human EKVX cells after 48 hrs by SRB assay; type: functional
Procedure, shortened: (§2)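 NCI-60 panel; cells grown in RPMI 1640 with 5% FBS and 2 mM L-glutamine, plated at 5000–40 000 cells/well by doubling time, preincubated 24 h (37 °C, 5% CO2). Drug added at five concentrations, 1-log steps from 10−4 to 10−8 M, for 48 h. Fixed with TCA, stained with 0.4% SRB, absorbance read at 515 nm. Percent growth computed against time-zero and untreated controls; GI50, TGI and LC50 derived.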

[4] = tested on: HCC 2998; assay: Cytotoxicity against human HCC2998 cells after 48 hrs by SRB assay; type: functional; conditions: HCC 2998, 48 h; procedure, shortened: as §2
[5] = tested on: HCT-116; assay: Cytotoxicity against human HCT116 cells after 48 hrs by SRB assay; type: functional; conditions: HCT-116, 48 h; procedure, shortened: as §2
[6] = tested on: KM12; assay: Cytotoxicity against human KM12 cells after 48 hrs by SRB assay; type: functional; conditions: KM12, 48 h; procedure, shortened: as §2
[7] = tested on: SF-539; assay: Cytotoxicity against human SF539 cells after 48 hrs by SRB assay; type: functional; conditions: SF-539, 48 h; procedure, shortened: as §2
[8] = tested on: SNB-19; assay: Cytotoxicity against human SNB19 cells after 48 hrs by SRB assay; type: functional; conditions: SNB-19, 48 h; procedure, shortened: as §2
[9] = tested on: MDA-MB-435; assay: Cytotoxicity against human MDA-MB-435 cells after 48 hrs by SRB assay; type: functional; conditions: MDA-MB-435, 48 h; procedure, shortened: as §2
[10] = tested on: SK-MEL-2; assay: Cytotoxicity against human SK-MEL-2 cells after 48 hrs by SRB assay; type: functional; conditions: SK-MEL-2, 48 h; procedure, shortened: as §2
[11] = tested on: SK-MEL-28; assay: Cytotoxicity against human SK-MEL-28 cells after 48 hrs by SRB assay; type: functional; conditions: SK-MEL-28, 48 h; procedure, shortened: as §2
[12] = tested on: NCI/ADR-RES; assay: Cytotoxicity against human NCI-ADR-RES cells after 48 hrs by SRB assay; type: functional; procedure, shortened: as §2
[13] = tested on: SK-OV-3; assay: Cytotoxicity against human SKOV3 cells after 48 hrs by SRB assay; type: functional; conditions: SK-OV-3, 48 h; procedure, shortened: as §2
[14] = tested on: RXF 393; assay: Cytotoxicity against human RXF393 cells after 48 hrs by SRB assay; type: functional; conditions: RXF 393, 48 h; procedure, shortened: as §2
[15] = tested on: SN12C; assay: Cytotoxicity against human SN12C cells after 48 hrs by SRB assay; type: functional; procedure, shortened: as §2
[16] = tested on: UO-31; assay: Cytotoxicity against human UO31 cells after 48 hrs by SRB assay; type: functional; conditions: UO-31, 48 h
Procedure, shortened: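 NCI-60 panel, five doses at 1-log steps from 10−4 to 10−8 M. Cells grown in RPMI 1640 with 5% FBS and 2 mM L-glutamine, seeded at 5000–40 000 cells/well and preincubated 24 h. Tz plates were TCA-fixed at drug addition. Drug exposure 48 h at 37 °C, then TCA fixation, 0.4% SRB stain and absorbance at 515 nm. GI50 taken from percent growth relative to Tz and control.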

[17] = tested on: DU-145; assay: Cytotoxicity against human DU145 cells after 48 hrs by SRB assay; type: functional; conditions: DU-145, 48 h; procedure, shortened: as §2
[18] = tested on: MCF7; assay: Cytotoxicity against human MCF7 cells after 48 hrs by SRB assay; type: functional; conditions: MCF7, 48 h; procedure, shortened: as §2
[19] = tested on: Hs-578T; assay: Cytotoxicity against human Hs 578T cells after 48 hrs by SRB assay; type: functional; procedure, shortened: as §2
[20] = tested on: MDA-MB-468; assay: Cytotoxicity against human MDA-MB-468 cells after 48 hrs by SRB assay; type: functional; conditions: MDA-MB-468, 48 h; procedure, shortened: as §2
[21] = Potency index, ratio of sorafenib TGI to test compound TGI for human renal cancer cells; type: functional, Renal cancer cell
[22] = Potency index, ratio of test compound LC50 to sunitinib LC50 for human renal cancer cells; type: functional, Renal cancer cell
[23] = Potency index, ratio of sunitinib GI50 to test compound GI50 for human ovarian cancer cells; type: functional, Ovarian cancer cell
[24] = Potency index, ratio of sunitinib GI50 to test compound GI50 for human colon cancer cells; type: functional, Colon cancer cell; procedure, shortened: as §1
[25] = tested on: Melanoma cell; assay: Potency index, ratio of sunitinib GI50 to test compound GI50 for human melanoma cells; type: functional; procedure, shortened: as §1
[26] = molecular target: Fibroblast growth factor receptor 1 (Homo sapiens) (UniProt P11362); assay: Inhibition of human FGFR1 at 0.5 uM relative to control
Sequence of Fibroblast growth factor receptor 1 (Homo sapiens) (P11362 22-822 limits assumed): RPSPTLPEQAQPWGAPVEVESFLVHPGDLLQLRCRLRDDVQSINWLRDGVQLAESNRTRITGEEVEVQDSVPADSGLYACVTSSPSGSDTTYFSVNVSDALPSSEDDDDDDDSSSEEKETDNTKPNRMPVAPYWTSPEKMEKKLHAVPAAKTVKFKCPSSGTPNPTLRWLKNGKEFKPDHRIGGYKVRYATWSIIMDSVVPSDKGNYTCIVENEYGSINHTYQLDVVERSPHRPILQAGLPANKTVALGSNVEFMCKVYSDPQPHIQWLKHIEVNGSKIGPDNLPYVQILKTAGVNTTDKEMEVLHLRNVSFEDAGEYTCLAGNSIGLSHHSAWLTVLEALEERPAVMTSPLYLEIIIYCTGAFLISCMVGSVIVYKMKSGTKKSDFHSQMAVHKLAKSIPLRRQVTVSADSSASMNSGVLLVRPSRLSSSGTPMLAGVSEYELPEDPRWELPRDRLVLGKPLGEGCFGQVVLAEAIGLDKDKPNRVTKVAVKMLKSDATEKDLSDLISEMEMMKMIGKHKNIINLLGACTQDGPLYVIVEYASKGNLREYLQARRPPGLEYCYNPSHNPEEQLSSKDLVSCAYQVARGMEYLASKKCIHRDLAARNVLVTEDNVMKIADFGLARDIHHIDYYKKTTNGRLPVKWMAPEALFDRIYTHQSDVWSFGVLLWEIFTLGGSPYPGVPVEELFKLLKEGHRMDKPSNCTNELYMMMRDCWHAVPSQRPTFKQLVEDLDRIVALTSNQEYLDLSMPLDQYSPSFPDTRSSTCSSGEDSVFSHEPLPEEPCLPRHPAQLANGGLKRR

[27] = molecular target: Fibroblast growth factor receptor 2 (Homo sapiens) (UniProt P21802); assay: Inhibition of human FGFR2 at 0.5 uM relative to control
Sequence of Fibroblast growth factor receptor 2 (Homo sapiens) (P21802 22-821 limits assumed): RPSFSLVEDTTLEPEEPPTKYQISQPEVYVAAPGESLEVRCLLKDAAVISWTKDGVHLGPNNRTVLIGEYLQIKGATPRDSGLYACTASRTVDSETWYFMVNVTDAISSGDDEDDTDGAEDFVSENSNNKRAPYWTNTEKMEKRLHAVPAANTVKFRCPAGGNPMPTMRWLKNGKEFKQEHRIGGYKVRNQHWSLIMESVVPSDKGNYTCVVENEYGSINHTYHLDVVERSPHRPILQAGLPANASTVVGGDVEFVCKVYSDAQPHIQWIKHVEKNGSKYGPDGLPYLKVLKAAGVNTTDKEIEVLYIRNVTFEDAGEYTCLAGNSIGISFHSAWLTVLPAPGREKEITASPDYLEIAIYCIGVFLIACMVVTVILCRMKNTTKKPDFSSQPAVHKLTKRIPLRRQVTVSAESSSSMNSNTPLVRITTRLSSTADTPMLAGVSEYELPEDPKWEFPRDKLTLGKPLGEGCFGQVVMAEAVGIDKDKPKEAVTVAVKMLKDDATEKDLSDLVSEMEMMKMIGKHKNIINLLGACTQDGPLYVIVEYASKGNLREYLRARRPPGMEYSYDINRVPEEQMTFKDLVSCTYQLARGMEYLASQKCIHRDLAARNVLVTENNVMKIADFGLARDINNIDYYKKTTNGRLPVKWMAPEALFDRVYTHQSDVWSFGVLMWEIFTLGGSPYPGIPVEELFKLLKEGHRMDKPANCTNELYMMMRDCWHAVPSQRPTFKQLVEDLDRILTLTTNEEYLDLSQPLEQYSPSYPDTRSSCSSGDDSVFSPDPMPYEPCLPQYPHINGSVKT

[28] = molecular target: Ephrin type-A receptor 3 (Homo sapiens) (UniProt P29320); assay: Inhibition of human EPHA3 at 0.5 uM relative to control
[29] = molecular target: Vascular endothelial growth factor receptor 1 (Homo sapiens) (UniProt P17948); assay: Inhibition of human Flt1 at 0.5 uM relative to control
[30] = molecular target: Receptor-type tyrosine-protein kinase FLT3 (Homo sapiens) (UniProt P36888); assay: Inhibition of human Flt3 at 0.5 uM relative to control
[31] = molecular target: Vascular endothelial growth factor receptor 3 (Homo sapiens) (UniProt P35916); assay: Inhibition of human Flt4 at 0.5 uM relative to control
[32] = molecular target: TRAF2 and NCK-interacting protein kinase (Homo sapiens) (UniProt Q9UKE5); assay: Inhibition of human TNIK at 0.5 uM relative to control
Sequence of TRAF2 and NCK-interacting protein kinase (Homo sapiens) (Q9UKE5 whole entry, looked up): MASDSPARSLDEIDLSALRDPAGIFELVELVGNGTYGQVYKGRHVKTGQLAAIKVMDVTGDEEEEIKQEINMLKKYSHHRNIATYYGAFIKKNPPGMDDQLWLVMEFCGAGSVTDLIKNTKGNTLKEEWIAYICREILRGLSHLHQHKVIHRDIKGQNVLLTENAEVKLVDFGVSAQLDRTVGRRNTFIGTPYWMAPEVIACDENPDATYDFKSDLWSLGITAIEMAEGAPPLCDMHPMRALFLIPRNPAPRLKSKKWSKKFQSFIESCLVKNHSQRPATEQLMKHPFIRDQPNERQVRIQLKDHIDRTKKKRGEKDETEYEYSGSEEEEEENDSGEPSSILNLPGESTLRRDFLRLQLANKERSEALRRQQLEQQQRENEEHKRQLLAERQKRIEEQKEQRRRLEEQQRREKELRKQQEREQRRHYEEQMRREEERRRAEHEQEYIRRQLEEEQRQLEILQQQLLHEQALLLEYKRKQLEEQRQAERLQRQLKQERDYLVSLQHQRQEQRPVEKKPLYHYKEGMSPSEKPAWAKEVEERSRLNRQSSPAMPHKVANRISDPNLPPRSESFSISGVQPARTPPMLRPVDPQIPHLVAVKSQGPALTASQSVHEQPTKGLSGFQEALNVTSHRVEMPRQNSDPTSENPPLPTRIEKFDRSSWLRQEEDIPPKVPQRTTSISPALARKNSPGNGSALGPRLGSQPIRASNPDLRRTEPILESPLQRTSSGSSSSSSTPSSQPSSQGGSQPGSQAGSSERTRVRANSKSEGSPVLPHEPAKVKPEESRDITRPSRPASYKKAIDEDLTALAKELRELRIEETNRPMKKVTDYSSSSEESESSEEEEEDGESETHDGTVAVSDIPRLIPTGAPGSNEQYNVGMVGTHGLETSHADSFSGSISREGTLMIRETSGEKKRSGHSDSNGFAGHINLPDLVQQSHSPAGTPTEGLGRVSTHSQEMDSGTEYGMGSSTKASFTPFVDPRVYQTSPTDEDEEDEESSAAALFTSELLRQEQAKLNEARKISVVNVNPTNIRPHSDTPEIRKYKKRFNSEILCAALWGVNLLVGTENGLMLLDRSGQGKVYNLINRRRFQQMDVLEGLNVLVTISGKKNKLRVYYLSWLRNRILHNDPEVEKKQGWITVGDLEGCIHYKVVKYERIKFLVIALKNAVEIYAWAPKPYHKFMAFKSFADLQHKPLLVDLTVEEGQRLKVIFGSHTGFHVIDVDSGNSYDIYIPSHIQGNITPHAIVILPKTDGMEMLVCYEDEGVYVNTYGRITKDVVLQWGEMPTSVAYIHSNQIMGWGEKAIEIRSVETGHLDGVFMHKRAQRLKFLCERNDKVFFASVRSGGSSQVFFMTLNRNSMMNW

[33] = molecular target: Tyrosine-protein kinase HCK (Homo sapiens) (UniProt P08631); assay: Inhibition of human HCK at 0.5 uM relative to control
Sequence of Tyrosine-protein kinase HCK (Homo sapiens) (P08631 2-526 limits assumed): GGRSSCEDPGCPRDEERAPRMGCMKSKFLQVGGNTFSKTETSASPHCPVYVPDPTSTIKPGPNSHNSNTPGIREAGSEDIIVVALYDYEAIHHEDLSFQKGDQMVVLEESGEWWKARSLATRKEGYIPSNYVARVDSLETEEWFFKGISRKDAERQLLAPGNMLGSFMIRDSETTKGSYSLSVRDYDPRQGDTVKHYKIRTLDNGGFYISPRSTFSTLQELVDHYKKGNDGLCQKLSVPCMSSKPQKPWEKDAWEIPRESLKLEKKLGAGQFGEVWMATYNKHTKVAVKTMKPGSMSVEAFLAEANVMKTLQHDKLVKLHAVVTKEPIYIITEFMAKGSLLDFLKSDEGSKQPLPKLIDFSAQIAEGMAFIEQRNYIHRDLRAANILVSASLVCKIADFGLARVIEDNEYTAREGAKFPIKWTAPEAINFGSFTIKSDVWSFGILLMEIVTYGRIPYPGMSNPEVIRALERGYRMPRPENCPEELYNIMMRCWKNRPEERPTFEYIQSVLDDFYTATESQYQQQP

[34] = molecular target: STE20-like serine/threonine-protein kinase (Homo sapiens) (UniProt Q9H2G2); assay: Inhibition of human SLK at 0.5 uM relative to control
Sequence of STE20-like serine/threonine-protein kinase (Homo sapiens) (Q9H2G2 whole entry, looked up): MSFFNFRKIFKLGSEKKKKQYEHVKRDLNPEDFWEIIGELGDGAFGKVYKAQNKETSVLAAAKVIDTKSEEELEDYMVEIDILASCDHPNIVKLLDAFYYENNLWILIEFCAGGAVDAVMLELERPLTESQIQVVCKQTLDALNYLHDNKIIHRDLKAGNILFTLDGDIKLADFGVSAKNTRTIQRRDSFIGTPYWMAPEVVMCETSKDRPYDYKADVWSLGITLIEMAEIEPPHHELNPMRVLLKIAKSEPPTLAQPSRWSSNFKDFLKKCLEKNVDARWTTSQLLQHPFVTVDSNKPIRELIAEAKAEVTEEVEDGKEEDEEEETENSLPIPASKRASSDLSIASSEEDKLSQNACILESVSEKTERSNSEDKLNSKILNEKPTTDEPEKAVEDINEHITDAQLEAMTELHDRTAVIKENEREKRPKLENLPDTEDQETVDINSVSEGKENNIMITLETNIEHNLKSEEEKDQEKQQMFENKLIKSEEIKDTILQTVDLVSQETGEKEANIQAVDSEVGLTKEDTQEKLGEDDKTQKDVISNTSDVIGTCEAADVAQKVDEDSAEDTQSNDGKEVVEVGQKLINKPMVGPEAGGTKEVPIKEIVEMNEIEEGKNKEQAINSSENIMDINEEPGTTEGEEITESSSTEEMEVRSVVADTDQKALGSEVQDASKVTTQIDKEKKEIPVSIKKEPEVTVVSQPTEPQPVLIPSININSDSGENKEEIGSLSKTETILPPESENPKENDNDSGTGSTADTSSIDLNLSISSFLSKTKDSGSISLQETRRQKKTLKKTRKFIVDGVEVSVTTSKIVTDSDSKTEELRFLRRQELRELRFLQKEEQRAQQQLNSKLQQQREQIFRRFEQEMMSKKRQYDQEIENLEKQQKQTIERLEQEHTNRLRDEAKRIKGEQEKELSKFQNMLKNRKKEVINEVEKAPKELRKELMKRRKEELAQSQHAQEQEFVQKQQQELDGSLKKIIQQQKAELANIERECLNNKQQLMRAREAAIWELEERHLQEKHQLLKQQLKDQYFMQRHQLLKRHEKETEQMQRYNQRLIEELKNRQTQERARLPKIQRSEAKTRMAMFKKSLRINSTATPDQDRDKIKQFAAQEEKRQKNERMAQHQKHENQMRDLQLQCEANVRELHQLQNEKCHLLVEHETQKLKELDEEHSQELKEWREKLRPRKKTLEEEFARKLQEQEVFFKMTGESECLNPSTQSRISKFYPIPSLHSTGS

[35] = read-out: LC50 (the source's name)

`COc1cc2ncnc(Oc3ccc(NC(=O)Nc4ccc(CN5CCOCC5)c(C(F)(F)F)c4)c4ccccc34)c2cc1OC` showed a RatioGI50 [1] of 9.5, an IC50 [2] of 0.0334 µM and a GI50 [3] of 0.45 µM. It also gave a TGI [3] of 6.46 µM, a CC50 [3, 35] of 67.6 µM and a GI50 [4] of 5.25 µM. For the same compound, the TGI [4] was 20.9 µM, the CC50 [4, 35] was 75.9 µM and the GI50 [5] was 0.79 µM. The TGI [5] was 2.57 µM, the CC50 [5, 35] was 7.08 µM and the GI50 [6] was 0.2 µM. It also gave a TGI [6] of 2.51 µM, a CC50 [6, 35] greater than 100 µM and a GI50 [7] of 1.58 µM. The TGI [7] was 19.5 µM, the CC50 [7, 35] was 52.5 µM and the GI50 [8] was 2.57 µM. For the same compound, the TGI [8] was 14.1 µM, the CC50 [8, 35] was 43.6 µM and the GI50 [9] was 0.37 µM. For the same compound, the TGI [9] was 3.39 µM, the CC50 [9, 35] was 33.9 µM and the GI50 [10] was 1.48 µM. It also gave a TGI [10] of 13.8 µM, a CC50 [10, 35] greater than 100 µM and a GI50 [11] of 0.89 µM. The TGI [11] was 4.79 µM, the CC50 [11, 35] was 42.7 µM and the GI50 [12] was 0.76 µM. The TGI [12] was 58.9 µM, the CC50 [12, 35] was greater than 100 µM and the GI50 [13] was 0.23 µM. It also gave a TGI [13] of 0.95 µM, a CC50 [13, 35] of 37.1 µM and a GI50 [14] of 1.05 µM. The TGI [14] was 7.08 µM, the CC50 [14, 35] was 29.5 µM and the GI50 [15] was 0.29 µM. It also gave a TGI [15] of 1.86 µM, a CC50 [15, 35] of 13.2 µM and a GI50 [16] of 0.2 µM. It also gave a TGI [16] of 10.2 µM, a CC50 [16, 35] of 38 µM and a GI50 [17] of 1.55 µM. For the same compound, the TGI [17] was 13.2 µM, the CC50 [17, 35] was 44.7 µM and the GI50 [18] was 0.33 µM. The TGI [18] was 11 µM, the CC50 [18, 35] was greater than 100 µM and the GI50 [19] was 1.12 µM. For the same compound, the TGI [19] was 9.33 µM, the CC50 [19, 35] was greater than 100 µM and the GI50 [20] was 0.23 µM. It also gave a TGI [20] of 2.82 µM, a CC50 [20, 35] of 72.4 µM and a Ratio [21] of 3.2. For the same compound, the RatioLC50 [22] was 1.3, the RatioGI50 [23] was 5 - 7.7 and the RatioGI50 [24] was 1.1 - 3.7. For the same compound, the RatioGI50 [25] was 1.1 - 3.7, the inhibition [26] was greater than 96% and the inhibition [27] was greater than 96%. For the same compound, the inhibition [28] was “Active”, the inhibition [29] was “Active” and the inhibition [30] was “Active”. The inhibition [31] was “Active”, the inhibition [32] was “Active” and the inhibition [33] was “Active”. For the same compound, the inhibition [34] was “Active”.
